Tests used:
Cytochrome P450 3A4 [1] = biological target: T1, Cytochrome P450 3A4 (Homo sapiens, UniProt P08684); assay: Inhibition of CYP3A4 (unknown origin) using testosterone substrate; assay type: ADME
In short: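 Reactions stopped with acetonitrile/0.1% formic acid plus labelled internal standard. Metabolite measured by LC-MS area ratio. IC50 by linear interpolation.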

Liver microsome = assay: Half life in rat liver microsomes by LC-MS/MS analysis; assay type: ADME
In short: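 Compound at 1 μM with 1 mg/mL liver microsomes in 100 mM potassium phosphate pH 7.4 at 37 °C with shaking. Reaction started with 1 mM NADPH (final). Aliquots were taken at 0, 5, 10, 20, 40 and 60 min and quenched in acetonitrile. Parallel incubations without NADPH were run.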

Caspase-6 (Homo sapiens) = biological target: T2, Caspase-6 (Homo sapiens) (UniProt P55212); assay: Inhibition of recombinant human caspase 6 using VEHDGG substrate at up to 5 uM after 3 hrs
T2 sequence (whole entry): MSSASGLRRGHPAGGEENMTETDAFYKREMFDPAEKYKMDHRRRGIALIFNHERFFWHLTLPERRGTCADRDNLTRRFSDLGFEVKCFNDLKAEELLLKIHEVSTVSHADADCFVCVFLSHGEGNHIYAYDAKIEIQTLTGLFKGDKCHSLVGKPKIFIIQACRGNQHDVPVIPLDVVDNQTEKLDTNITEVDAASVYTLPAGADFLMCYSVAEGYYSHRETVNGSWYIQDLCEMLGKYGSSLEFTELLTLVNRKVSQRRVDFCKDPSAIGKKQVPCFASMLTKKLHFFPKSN
In short: (§1)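 Outsourced microfluidic protease panel. Compound was preincubated with each protease for 30 min at 25 °C, then peptide substrate was added for 3 h at 25 °C and quenched with SDS/EDTA/iodoacetate. Substrate-to-product conversion was measured on LabChip. Compounds were tested singly in a 12-point 3-fold dilution series, top 20 μM (5 μM for two reference compounds).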

Furin (Homo sapiens) = Furin (Homo sapiens) (UniProt P09958); assay: Inhibition of recombinant human furin using RRVKRSLD substrate at up to 5 uM after 3 hrs
In short: (§2)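 In this microfluidic protease panel, enzyme and compound were preincubated 30 min at 25 °C. The peptide substrate was added and the reaction was incubated 3 h at 25 °C, then quenched (SDS, EDTA, iodoacetate). Activity was read as % substrate converted to product. Dose–response was singlicate, 12-point 3-fold dilutions spanning 5 μM to 0.028 nM. IC50 was the concentration leaving 50% activity relative to no-compound control.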

[2] = biological target: Cathepsin D (Homo sapiens) (UniProt P07339); assay: Inhibition of recombinant human cathepsin D using EVNLDAEFRK substrate at up to 5 uM after 3 hrs; in short: as §1
Cytochrome P450 3A4 [3] = biological target: T1, Cytochrome P450 3A4; assay: Inhibition of CYP3A4 (unknown origin) using testosterone substrate at 20 uM; assay type: ADME
In short: (§3)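 Human liver microsomes with probe substrate and an NADPH-regenerating system in 0.1 M potassium phosphate pH 7.4 at 37 °C, run in duplicate. Inhibitor at 0–20 μM (0–2.5 μM for one compound), eight concentrations. Reactions were stopped with acetonitrile/formic acid containing isotope-labelled internal standard, and metabolite area ratios were compared with and without inhibitor. IC50 was taken by linear interpolation between bracketing concentrations.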

[4] = biological target: Coagulation factor X (Homo sapiens) (UniProt P00742); assay: Inhibition of recombinant human factor 10a using ALPRTMFIQ substrate at up to 5 uM after 3 hrs; in short: as §2
CYP3A4 = CYP3A4 (Homo sapiens, UniProt P08684); assay: Inhibition of CYP3A4 (unknown origin) using midazolam substrate at 20 uM; assay type: ADME; settings: probe midazolam; in short: as §3
Caspase-7 (Homo sapiens) = biological target: T3, Caspase-7 (Homo sapiens) (UniProt P55210); assay: Inhibition of recombinant human caspase 7 using DEVDAA substrate at up to 5 uM after 3 hrs; in short: as §1
T3 sequence (whole entry): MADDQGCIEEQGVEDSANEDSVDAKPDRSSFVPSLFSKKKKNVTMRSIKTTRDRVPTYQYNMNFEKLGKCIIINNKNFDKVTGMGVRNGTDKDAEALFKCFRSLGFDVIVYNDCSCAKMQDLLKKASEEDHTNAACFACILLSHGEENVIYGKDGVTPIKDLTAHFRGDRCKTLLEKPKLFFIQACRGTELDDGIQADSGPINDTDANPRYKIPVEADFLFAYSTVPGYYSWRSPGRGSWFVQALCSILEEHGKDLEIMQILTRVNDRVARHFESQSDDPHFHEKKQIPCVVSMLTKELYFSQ

[5] = biological target: Beta-secretase 1 (Homo sapiens) (UniProt P56817); assay: Inhibition of recombinant human BACE1 using SEVNLDAEFRKKRR substrate at up to 5 uM after 3 hrs; in short: as §1
Caspase-5 (Homo sapiens) = biological target: T4, Caspase-5 (Homo sapiens) (UniProt P51878); assay: Inhibition of recombinant human caspase 5 using LEHDGP substrate at up to 5 uM after 3 hrs; in short: as §1
T4 sequence (whole entry): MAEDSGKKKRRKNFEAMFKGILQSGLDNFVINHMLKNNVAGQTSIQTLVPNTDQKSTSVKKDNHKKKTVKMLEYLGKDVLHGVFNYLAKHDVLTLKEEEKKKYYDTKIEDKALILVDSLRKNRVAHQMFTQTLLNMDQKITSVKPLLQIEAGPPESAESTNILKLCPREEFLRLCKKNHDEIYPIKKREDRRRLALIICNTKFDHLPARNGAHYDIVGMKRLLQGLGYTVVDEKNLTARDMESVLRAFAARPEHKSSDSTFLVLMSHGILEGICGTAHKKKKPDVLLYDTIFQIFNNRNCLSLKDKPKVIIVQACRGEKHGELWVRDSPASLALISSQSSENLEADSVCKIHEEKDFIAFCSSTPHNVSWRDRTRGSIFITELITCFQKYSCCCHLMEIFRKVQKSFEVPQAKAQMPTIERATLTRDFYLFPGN

Caspase-2 (Homo sapiens) = biological target: T5, Caspase-2 (Homo sapiens) (UniProt P42575); assay: Inhibition of recombinant human caspase 2 using DEVDAA substrate at up to 5 uM after 3 hrs; in short: as §1
T5 sequence (whole entry): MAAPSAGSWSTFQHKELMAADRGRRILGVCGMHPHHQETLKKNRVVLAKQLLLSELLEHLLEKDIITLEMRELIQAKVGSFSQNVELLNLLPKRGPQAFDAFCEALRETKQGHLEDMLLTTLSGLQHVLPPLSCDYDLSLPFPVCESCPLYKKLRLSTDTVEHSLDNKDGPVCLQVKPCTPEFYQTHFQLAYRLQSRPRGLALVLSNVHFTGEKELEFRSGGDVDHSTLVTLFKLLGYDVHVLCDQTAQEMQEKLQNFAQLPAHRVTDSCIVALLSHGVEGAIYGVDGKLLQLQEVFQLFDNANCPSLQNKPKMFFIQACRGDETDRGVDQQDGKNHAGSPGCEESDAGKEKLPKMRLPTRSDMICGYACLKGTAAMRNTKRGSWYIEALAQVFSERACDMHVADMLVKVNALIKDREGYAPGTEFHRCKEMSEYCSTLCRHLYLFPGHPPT

[6] = biological target: Cathepsin S (Homo sapiens) (UniProt P25774); assay: Inhibition of recombinant human cathepsin S using RTLTAK substrate at up to 5 uM after 3 hrs; in short: as §2
Chain of Cathepsin S (Homo sapiens) (P25774 115-331 limits assumed): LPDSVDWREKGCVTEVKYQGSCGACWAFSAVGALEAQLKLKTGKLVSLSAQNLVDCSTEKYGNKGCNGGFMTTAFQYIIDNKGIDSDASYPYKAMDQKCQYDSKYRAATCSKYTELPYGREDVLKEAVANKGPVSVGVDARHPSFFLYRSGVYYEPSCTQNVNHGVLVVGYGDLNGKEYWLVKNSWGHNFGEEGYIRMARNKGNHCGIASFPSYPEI

T1 sequence (P08684 whole entry): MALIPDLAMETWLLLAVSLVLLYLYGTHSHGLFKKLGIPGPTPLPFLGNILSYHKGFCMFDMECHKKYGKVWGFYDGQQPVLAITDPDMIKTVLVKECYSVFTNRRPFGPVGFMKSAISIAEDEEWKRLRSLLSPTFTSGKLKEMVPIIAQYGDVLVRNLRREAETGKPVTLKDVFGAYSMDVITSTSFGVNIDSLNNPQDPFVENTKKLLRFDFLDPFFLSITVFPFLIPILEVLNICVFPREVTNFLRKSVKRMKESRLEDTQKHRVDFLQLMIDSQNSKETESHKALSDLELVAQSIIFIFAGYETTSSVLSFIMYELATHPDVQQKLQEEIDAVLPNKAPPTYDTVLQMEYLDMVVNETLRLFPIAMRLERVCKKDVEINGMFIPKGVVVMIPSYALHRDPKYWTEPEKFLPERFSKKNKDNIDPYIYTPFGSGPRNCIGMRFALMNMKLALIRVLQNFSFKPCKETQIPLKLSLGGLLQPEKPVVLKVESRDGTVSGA
Chain of Beta-secretase 1 (Homo sapiens) (P56817 whole entry): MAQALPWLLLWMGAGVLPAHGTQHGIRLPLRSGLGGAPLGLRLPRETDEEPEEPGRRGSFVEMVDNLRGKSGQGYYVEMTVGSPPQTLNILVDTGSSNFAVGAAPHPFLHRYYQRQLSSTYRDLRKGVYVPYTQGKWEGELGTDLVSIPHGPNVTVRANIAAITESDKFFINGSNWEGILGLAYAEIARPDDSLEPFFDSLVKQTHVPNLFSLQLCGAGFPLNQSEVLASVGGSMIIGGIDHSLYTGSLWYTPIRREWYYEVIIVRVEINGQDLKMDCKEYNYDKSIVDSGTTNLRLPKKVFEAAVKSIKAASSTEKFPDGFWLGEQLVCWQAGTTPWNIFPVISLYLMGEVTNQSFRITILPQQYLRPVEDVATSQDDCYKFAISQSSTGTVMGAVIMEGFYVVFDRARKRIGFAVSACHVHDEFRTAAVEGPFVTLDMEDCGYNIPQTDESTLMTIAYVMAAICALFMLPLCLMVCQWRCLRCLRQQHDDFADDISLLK
Chain of Coagulation factor X (Homo sapiens) (P00742 41-179 limits assumed): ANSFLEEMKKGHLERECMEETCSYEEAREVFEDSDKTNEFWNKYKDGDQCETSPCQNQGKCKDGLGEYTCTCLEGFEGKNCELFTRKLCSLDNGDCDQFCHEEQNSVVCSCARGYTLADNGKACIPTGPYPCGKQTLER
Chain of Coagulation factor X (Homo sapiens) (P00742 235-488 limits assumed): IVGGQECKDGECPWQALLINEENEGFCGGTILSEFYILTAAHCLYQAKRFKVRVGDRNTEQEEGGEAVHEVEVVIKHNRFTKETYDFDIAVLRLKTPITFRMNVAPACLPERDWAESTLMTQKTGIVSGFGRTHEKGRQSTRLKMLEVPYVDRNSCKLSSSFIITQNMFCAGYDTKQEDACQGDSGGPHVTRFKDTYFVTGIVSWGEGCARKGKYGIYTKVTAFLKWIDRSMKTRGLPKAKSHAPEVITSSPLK
Chain of Cathepsin D (Homo sapiens) (P07339 65-162 limits assumed): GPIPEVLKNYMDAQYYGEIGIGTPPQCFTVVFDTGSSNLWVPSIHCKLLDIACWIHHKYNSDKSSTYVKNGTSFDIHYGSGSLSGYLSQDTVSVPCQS
Chain of Cathepsin D (Homo sapiens) (P07339 169-412 limits assumed): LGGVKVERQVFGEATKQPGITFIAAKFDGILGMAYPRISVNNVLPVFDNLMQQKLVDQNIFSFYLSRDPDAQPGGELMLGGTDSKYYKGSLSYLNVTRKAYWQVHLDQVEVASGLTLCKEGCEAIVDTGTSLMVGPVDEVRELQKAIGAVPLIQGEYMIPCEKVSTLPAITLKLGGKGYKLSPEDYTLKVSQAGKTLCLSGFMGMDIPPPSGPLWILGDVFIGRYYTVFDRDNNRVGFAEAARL
Chain of Furin (Homo sapiens) (P09958 whole entry): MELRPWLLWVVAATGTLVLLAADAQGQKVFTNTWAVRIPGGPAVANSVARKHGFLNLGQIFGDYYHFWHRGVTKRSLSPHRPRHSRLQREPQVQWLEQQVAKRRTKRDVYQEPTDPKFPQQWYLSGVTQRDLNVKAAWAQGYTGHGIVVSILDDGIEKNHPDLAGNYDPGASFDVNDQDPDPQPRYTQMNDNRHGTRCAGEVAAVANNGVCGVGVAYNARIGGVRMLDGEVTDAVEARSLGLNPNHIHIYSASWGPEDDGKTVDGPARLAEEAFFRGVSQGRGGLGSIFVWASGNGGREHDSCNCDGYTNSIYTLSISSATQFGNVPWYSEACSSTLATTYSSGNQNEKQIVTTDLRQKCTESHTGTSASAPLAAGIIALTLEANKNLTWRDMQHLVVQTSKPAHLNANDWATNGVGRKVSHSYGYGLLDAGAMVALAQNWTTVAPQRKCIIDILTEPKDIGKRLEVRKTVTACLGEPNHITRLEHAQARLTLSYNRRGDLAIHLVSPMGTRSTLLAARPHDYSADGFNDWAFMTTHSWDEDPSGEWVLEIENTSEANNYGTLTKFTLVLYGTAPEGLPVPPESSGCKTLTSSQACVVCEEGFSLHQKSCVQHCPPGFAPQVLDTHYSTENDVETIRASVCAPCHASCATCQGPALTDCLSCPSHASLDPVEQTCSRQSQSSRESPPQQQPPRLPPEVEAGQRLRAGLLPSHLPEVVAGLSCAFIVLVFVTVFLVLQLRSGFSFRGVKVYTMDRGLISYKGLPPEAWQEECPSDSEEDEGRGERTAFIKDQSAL
Chain of CYP3A4 (P08684 whole entry): as the sequence (P08684 whole entry) above

Structure (SMILES)	IC50 (Cytochrome P450 3A4 [1])	t1/2 (Liver microsome)	inhibition (Caspase-6 (Homo sapiens))	inhibition (Furin (Homo sapiens))	inhibition [2]	inhibition (INH) (Cytochrome P450 3A4 [3])	inhibition [4]	inhibition at 20 µM (CYP3A4)	inhibition (Caspase-7 (Homo sapiens))	inhibition [5]	inhibition (Caspase-5 (Homo sapiens))	inhibition (Caspase-2 (Homo sapiens))	inhibition [6]
Oc1nc(SCc2ccc(Cl)cc2)nc2c1CCC2	> 20 µM	6.8 min	–	–	–	–	–	–	–	–	–	–	–
Cc1cc(CNC(=O)c2cc(C(=O)NCc3ccc(F)c(C)c3)ncn2)ccc1F	–	–	< 10%	< 10%	< 10%	> 10%	< 10%	< 50%	< 10%	< 10%	< 10%	< 10%	< 10%
Cn1c(=O)n(Cc2ccc(C(=O)O)cc2)c(=O)c2cc(C#CCc3ccccc3)ccc21	–	–	< 10%	< 10%	< 10%	–	< 10%	–	< 10%	< 10%	< 10%	< 10%	< 10%
COC(=O)c1ccc(CSc2nc3c(c(=O)[nH]2)CCC3)cc1	> 20 µM	1.8 min	–	–	–	< 50%	–	< 50%	–	–	–	–	–
